Assay results gathered from unrelated publications.
Compare with care: the assays were run in different laboratories. pEC50, pKd, pKi: −log10 of the molar value.
ESR1: Estrogen receptor (ESR1, Homo sapiens, UniProt P03372)
PLK4: Serine/threonine-protein kinase PLK4 (PLK4, Homo sapiens, UniProt O00444)
OPRL1: Nociceptin receptor (OPRL1, Homo sapiens, UniProt P41146)
nupG: nupG (Escherichia coli, UniProt P0AFF4)
ADRA2C: Alpha-2C adrenergic receptor (ADRA2C, Homo sapiens, UniProt P18825)
PIK3C3: Phosphatidylinositol 3-kinase catalytic subunit type 3 (PIK3C3, Homo sapiens, UniProt Q8NEB9)

| SMILES | target | test | setting | measurement | result |
| --- | --- | --- | --- | --- | --- |
| C[C@]12CC[C@H](O)CC1=CC[C@@H]1[C@@H]2CC[C@]2(C)C(c3cccnc3)=CC[C@@H]12 | ESR1 | ligand displacement in cells, radioligand | – | pKi | 6.41 |
| CCOc1cc(-c2nncn2C)ccc1Nc1ncc2cc(C)nc(NCC(C)(C)C)c2n1 | PLK4 | binding, competition with immobilised ligand | – | pKd | 7.15 |
| Cc1occc(=O)c1O | Carbonic anhydrase 14 (CA14, Homo sapiens, UniProt Q9ULX7) | enzyme activity, inhibitor, stopped-flow | – | pKi | 5.14 |
| C[C@]12CCC3=C4CCC(=O)C=C4CC[C@H]3[C@@H]1CC[C@@]2(O)CC#N | ESR1 | reporter gene, agonist | – | pEC50 | < 4.60 |
| O=c1ccn([C@@H]2O[C@H](COP(=O)(O)OP(=O)(O)O[C@H]3OC[C@@H](O)[C@H](O)[C@H]3O)[C@@H](O)[C@H]2O)c(=O)[nH]1 | UDP-glucose 6-dehydrogenase (UGDH, Homo sapiens, UniProt O60701) | enzyme activity, inhibitor | – | pKi | 6.74 |
| CCOC(=O)[C@@]12C[C@@H]1[C@@H](n1cnc3c(NC)nc(C#Cc4ccc(Cl)s4)nc31)[C@H](O)[C@@H]2O | OPRL1 | ligand displacement, radioligand | – | pKi | < 5.00 |
| Nc1ncnc2c1ncn2[C@@H]1O[C@H](CO)[C@@H](O)[C@H]1O | nupG | binding, ITC | – | pKd | 4.00 |
| CCCCN1CCC(COC(=O)c2ccc(N)c(OCF)c2)CC1 | ADRA2C | cell-free assay, radioligand | – | pKi | 6.11 |
| C=CC(=O)N1CCC(C(=O)N(C)CC(=O)N2CCN(c3nc(-c4cnc(N)nc4C(F)F)nc(N4CCOCC4)n3)CC2)CC1 | PIK3C3 | binding, competition with immobilised ligand | – | pKd | 6.56 |
| Nc1ccn([C@@H]2O[C@H](CO)[C@@H](O)[C@H]2O)c(=O)n1 | nupG | binding, ITC | – | pKd | 3.84 |
| CC1Cc2ccccc2N1C(=O)NCCCCN(C)[C@@H]1Cc2cccc3[nH]c(=O)n(c23)C1 (mixture of isomers) | 5-hydroxytryptamine receptor 1A (HTR1A, Homo sapiens, UniProt P08908) | ligand displacement, radioligand | – | pKi | 7.63 |
| C=CC(=O)N1CCC(C(=O)NCC(=O)N2CCN(c3nc(-c4cnc(N)nc4C(F)F)nc(N4CCOCC4)n3)CC2)CC1 | PIK3C3 | binding, competition with immobilised ligand | – | pKd | 7.27 |
| CNCC[C@@H](Oc1ccccc1CCCF)c1ccccc1 | Norepinephrine transporter (Slc6a2, Rattus norvegicus, UniProt Q9WTR4) | ligand displacement, radioligand | cell membranes | pKi | 7.64 |
| Cc1nc(NC(=O)N2CCC[C@H]2C(N)=O)sc1-c1ccnc(C(C)(C)C(F)(F)F)c1 | PIK3C3 | binding, competition with immobilised ligand | – | pKd | 4.61 |
| C=C(C)[C@@H]1CC=C(C)C(=O)C1 | OR1A1 (Homo sapiens, UniProt Q9P1Q5) | cAMP, agonist, luciferase | – | pEC50 | 5.14 |
| COc1ccccc1/C=C/C(=O)NC(=S)Nc1ccc(S(=O)(=O)N(C)c2ccccc2)cc1 | G-protein coupled receptor 55 (GPR55, Homo sapiens, UniProt Q9Y2T6) | β-arrestin recruitment, agonist | – | pEC50 | 6.52 |
| Nc1nc2c(ncn2[C@@H]2O[C@H](COP(=O)(O)OP(=O)(O)O)[C@@H](OP(=O)(O)OP(=O)(O)O)[C@H]2O)c(=O)[nH]1 | pgk (Escherichia coli, UniProt P0A799) | binding, ITC | – | pKd | 3.31 |
| CNc1nc(C#Cc2ccc(Cl)s2)nc2c1ncn2[C@H]1[C@H](O)[C@H](O)[C@]2(C(=O)OCc3ccccc3)C[C@H]12 | OPRL1 | ligand displacement, radioligand | – | pKi | < 5.00 |
| CCCOc1cccc2nc(N)n(Cc3ccc(Cl)c(Cl)c3)c12 | Pteridine reductase (PTR1, Trypanosoma brucei brucei, UniProt O76290) | enzyme activity, inhibitor, absorbance | – | pKi | 7.30 |
| CCCNc1nc2ccccc2n1Cc1ccc(Cl)cc1 | ADRA2C | ligand displacement, radioligand | – | pKi | 6.36 |
| C[C@H]1Oc2cc(cnc2N)-c2c(nn(C)c2C#N)CN(C)C(=O)c2ccc(F)cc21 | PLK4 | cell-free assay | lysate | pKi | 6.97 |
